Hits are enriched below; roughly 3.5% of the tested compounds scored in any of these assays.
ERa SRC1 pot: ER-alpha (human) coactivator binding potentiation; AID 639; coactivator binding (% of control), % at 25.6 µM; 86,000 tested, 1.3% active; P03372; TR-FRET ERalpha-LBD/SRC-Cy5 coactivator binding, 2 h; 100 = basal binding, no effect; in the data active = activity above about 200%;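 also: binding measured in presence of low estradiol as agonist stimulus; 0% = peptide alone without receptor and 100% = receptor with peptide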
ERa coact inh: ER-alpha (human) coactivator binding inhibition; P03372; TR-FRET ER-alpha LBD / SRC-1 peptide, estradiol-bound; inhibition, % at 25.6 µM; 86,000 tested, 1.7% active; AID 629; in the data active = inhibition above about 50%;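 also: 0% = receptor plus peptide control and 100% = peptide only without receptor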
sEH act: activators of human soluble epoxide hydrolase; purified human sEH enzymatic activity, activator screen; activation, % at 2 µM; 91,000 tested, 0.04% active; P34913; in the data active = activation above about 37%
ERb coact inh: ER-beta (human) coactivator binding inhibition; Q92731; TR-FRET ER-beta LBD / SRC1-Cy5 peptide binding; receptor agonist-loaded with 1 µM estradiol; inhibition, % at 25.6 µM; 86,000 tested, 1.3% active;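 active = compounds whose percent inhibition of the receptor-coactivator binding signal exceeds about 50% in the single-dose screen, limit read from the data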;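 also: 0% = receptor plus peptide wells without compound and 100% = peptide-only wells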
Target sequence (Q92731 whole entry, looked up, the tested form may be a part): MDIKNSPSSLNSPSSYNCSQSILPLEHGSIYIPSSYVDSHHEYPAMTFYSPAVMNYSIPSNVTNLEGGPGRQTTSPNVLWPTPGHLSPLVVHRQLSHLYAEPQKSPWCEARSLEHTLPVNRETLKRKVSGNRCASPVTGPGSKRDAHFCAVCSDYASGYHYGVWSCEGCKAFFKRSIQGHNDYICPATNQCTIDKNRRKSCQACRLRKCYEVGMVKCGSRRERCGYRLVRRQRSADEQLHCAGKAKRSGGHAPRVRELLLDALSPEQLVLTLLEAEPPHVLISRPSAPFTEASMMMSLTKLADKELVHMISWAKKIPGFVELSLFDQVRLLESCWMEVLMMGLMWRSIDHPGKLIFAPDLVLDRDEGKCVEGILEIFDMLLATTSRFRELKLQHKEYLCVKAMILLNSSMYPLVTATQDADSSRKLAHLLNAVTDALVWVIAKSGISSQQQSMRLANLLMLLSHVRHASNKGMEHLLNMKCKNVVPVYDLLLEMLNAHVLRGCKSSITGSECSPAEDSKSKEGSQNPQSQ
Rev-RRE block: disrupts HIV-1 Rev binding to RRE RNA; Rev peptide-RRE RNA binding, FRET; 97,000 tested, 0.79% active; AID 704; inhibition, % at 8 µM;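 active = inhibition above the screen-wide mean plus 3 SD, cut at about 35% in these data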;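 also: 0% = median DMSO wells and 100% = median Neomycin B control wells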
Target sequence (P05866 whole entry, looked up): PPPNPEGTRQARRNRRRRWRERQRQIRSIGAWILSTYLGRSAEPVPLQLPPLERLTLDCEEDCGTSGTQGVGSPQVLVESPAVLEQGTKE
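Test system: Cy5-tagged RRE RNA duplex with fluorescein-tagged Rev peptide; Probe or stimulus: labelled Rev peptide; Schedule: 5 min preincubation and 15 min binding, 25 °C; Signal: FRET fluorescence readout; Evaluation: % inhibition from 671/540 nm acceptor-to-donor ratio, scaled between controls; Control set: DMSO and neomycin B.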
sEH inh: inhibitors of human soluble epoxide hydrolase; P34913; recombinant human sEH enzymatic activity assay; inhibition, % at 2 µM; 91,000 tested, 0.34% active; AID 707; in the data active = inhibition above about 80%
* = called active by the depositor; nt = not tested or not shown; [ ] = remark or other dose.

SMILES | ERa SRC1 pot | ERa coact inh | sEH act | ERb coact inh | Rev-RRE block | sEH inh
CC(O)CN(Cc1cccc(Cl)c1)CC(C)O (configuration not stated) | 132.3 | -2.2 | 0.8 | -3.5 | -0.8 | 4.4
CN1CCN(CCCNC(=O)c2cc3c(=O)n(C)c4ccccc4c3s2)CC1 | 117.2 | -5.8 | 8.7 | -10.4 | 6.6 | -10.1
CCOc1ccc2nc(SCC(=O)c3ccc(C)s3)sc2c1 | 221.4* | 21.5 | 8.0 | 0.1 | 6.7 | -5.5
N#Cc1c(NC(=O)CN2CCN(S(=O)(=O)c3ccc4c(c3)OCCO4)CC2)sc2c1CCC2 | 26.6 | 68.7*[fluorescence artefact?] | -6.9 | 53.4*[fluorescence artefact?] | 16.6 | 5.6
Cc1c(NC(=O)c2ccc3c(c2)OCO3)cccc1-c1nc2ccccc2o1 | 126.3 | -3.2 | -22.5 | -1.6 | 7.2 | 23.4
Cc1ccc2oc(-c3ccc(NC(=O)CC(C)C)cc3)nc2c1 | 225.0*[fluorescence artefact?] | -0.9 | -9.6 | 14.8 | 13.1 | 10.0
O=C1Nc2ccc(S(=O)(=O)N3CCCC3)c3cccc1c23 | 93.2 | 11.5 | 3.7 | 19.6 | 9.3 | -9.8
O=C(Nc1nc(-c2ccccn2)cs1)c1ccc(Br)s1 | 472.6* | -11.5 | -8.4 | -10.6 | 3.4 | 8.5
COc1cc(OC)cc(-c2nnc(SCC(=O)Nc3cc(C)on3)o2)c1 | 393.4*[fluorescence artefact?] | -19.3 | -1.8 | -10.8 | 1.9 | 1.3
O=C1c2ccccc2C(Nc2ccc(S(=O)(=O)N3CCCCC3)cc2)N1c1ccccn1 (configuration not stated) | nt | nt | -20.7 | nt | 7.6 | 20.5
COc1cccc(C(=O)NC(C)C(c2cccs2)N2CCN(C)CC2)c1 (configuration not stated) | 115.1 | -31.9 | nt | 67.0*[fluorescence artefact?] | 0.9 | nt
O=C(Nc1ccccc1)c1sc2cc(C(F)(F)F)cnc2c1-c1cccs1 | 209.8*[fluorescence artefact?] | 18.5 | 8.6 | 17.4 | 12.3 | -5.7
C=CCn1c(SCC(=O)NC2CCCCC2)nnc1C(C)NC(=O)c1cccs1 (configuration not stated) | 128.6 | 83.3* | -4.0 | -4.9 | 1.1 | 2.1
CCOC(=O)C1CCCN(c2cc(=O)n(Cc3ccc(F)cc3)c(=O)[nH]2)C1 (configuration not stated) | 113.6 | -3.6 | 8.0 | -5.2 | 5.2 | -6.6
CC(C)c1ccc(NC(=O)COc2nnc(-c3cccs3)c(-c3cccs3)n2)cc1 | nt | nt | -26.1 | nt | 11.5 | 26.7
COc1ccc(CCn2c(=S)[nH]c3cc(C(=O)NCc4ccco4)ccc3c2=O)cc1OC | 87.8 | 71.5*[fluorescence artefact?] | -28.6 | 54.8*[fluorescence artefact?] | 2.2 | 28.9
Cc1csc(NC(=O)c2nc(-c3ccccc3)n(-c3ccccc3)n2)n1 | 87.6 | 3.0 | nt | 9.4 | nt | nt
CN1CCN(C2=C(Cl)C(=O)C(c3cnc(N4CCCCC4)s3)=C(Cl)C2=O)CC1 | 57.4 | 45.7 | -47.5 | 71.9*[fluorescence artefact?] | 7.7 | 46.9
O=C(NCc1ccco1)c1cc(-c2ccc3c(c2)OCO3)on1 | 260.5*[fluorescence artefact?] | 25.6 | -1.3 | 10.6 | 1.5 | 1.6
O=C(Nc1ccc2c(c1)CCC2)C1CCN(c2c3c(nc4ncnn24)CCC3)CC1 | 115.3 | 8.9 | -77.0 | -8.0 | 3.1 | 76.7
CC1(C)CC(=O)C=C(Nc2ccccc2O)C1 | 116.8 | 3.6 | 11.7 | 0.8 | 0.3 | -12.3
O=C(Nc1nc(-c2cc(Cl)sc2Cl)cs1)c1ccc(Br)s1 | nt | nt | 2.8 | nt | 2.6 | -1.3
COc1ccc(-c2nnc3sc(-c4ccc(Br)o4)nn23)cc1OC | 138.9 | 61.6* | nt | 28.9 | nt | nt
COc1cc(C(=O)Nc2ccc(-c3nc4cc(C)ccc4o3)c(O)c2)cc(OC)c1OC | 245.9* | 11.1 | 21.4 | 16.5 | -6.4 | -22.7
COc1ccc(OC)c(NC(=O)CN(c2ccc(OC)c(Cl)c2)S(C)(=O)=O)c1 | 102.0 | 2.6 | nt | 30.7 | nt | nt
SMILES | ERa SRC1 pot | ERa coact inh | sEH act | ERb coact inh | Rev-RRE block | sEH inh
CN(C)S(=O)(=O)c1ccc(C(=O)Nc2nnc(Cc3ccccc3)s2)cc1 | 110.0 | 19.1 | -78.7 | 13.4 | 4.0 | 78.8
CCOc1ncccc1C(=O)OCC(=O)NCCc1ccc(OC)cc1 | 101.5 | -5.9 | nt | -7.0 | nt | nt
CCOc1ccccc1NC(=O)Cn1nnc(-c2ccc(OCC)c(OCC)c2)n1 | 107.0 | 53.5*[fluorescence artefact?] | -5.8 | 26.5 | -5.6 | 4.6
CCC1(c2ccccc2)NC(=O)N(CC(=O)Nc2cccc(C#N)c2)C1=O (configuration not stated) | 115.7 | -6.0 | nt | -4.5 | 3.3 | nt
COc1cc(/C=C2/C(=N)N3C=CSC3=NC2=O)ccc1OCCCOc1ccccc1C | 68.0 | 70.8* | 15.2 | 72.5*[fluorescence artefact?] | 12.6 | -11.3
O=C1c2cccc3c(O)ccc(c23)C(=O)N1Cc1ccccc1 | nt | nt | 9.4 | nt | 130.5*[fluorescence artefact?] | -6.9
CCCC(C)C(=O)NCc1ccccc1OC (configuration not stated) | 102.7 | -7.3 | 6.7 | 10.8 | 2.7 | -6.6
CC(C)(C)OC(=O)N[C@@H](Cc1ccccc1)c1nnc(SCC(=O)O)o1 | 100.6 | 3.0 | -10.6 | 91.9*[fluorescence artefact?] | -1.3 | 7.9
CS(=O)(=O)N1CCC(C(=O)N2CCc3ccccc3C2)CC1 | 105.2 | -6.8 | 38.6* | -9.2 | 7.5 | -39.3
Cc1ccc(S(=O)(=O)C2(C(=O)Nc3cccnc3)CC2)cc1 | 90.9 | -0.7 | 4.2 | -3.1 | 8.6 | -4.2
O=C(COC(=O)c1ccccc1NC(=O)c1ccco1)Nc1ccc2c(c1)OCO2 | 88.2 | 70.5*[fluorescence artefact?] | nt | 21.7 | 2.6 | nt
Clc1ccc(Nc2nc(-c3ccncc3)cs2)cc1 | 117.0 | 76.4* | 2.4 | 44.2 | -2.6 | 3.0
CN(/C=C/C(=O)C(F)(F)C(F)(F)F)Cc1ccccc1 | nt | nt | 8.1 | nt | 9.1 | -6.2
COc1cccc(-c2cn3nc4c(nc3n2)CCCC4)c1 | 81.0 | 2.8 | 15.7 | 10.6 | 28.0 | -18.1
CCOC(=O)CC1C(C(=O)OCC)ON2OC(C(=O)OC)C(C(=O)OCC)C12 (configuration not stated) | 96.9 | -1.8 | 4.4 | -6.5 | 2.4 | -4.1
Cc1c(C(=O)Nc2ccncc2)sc2nc(-c3ccccc3)cn12 | 214.0*[fluorescence artefact?] | 13.7 | nt | -3.7 | nt | nt
CS(=O)(=O)N(Cc1ccc(C(=O)NCCSCc2ccco2)cc1)c1ccccc1 | 106.1 | -6.7 | -80.8 | -6.5 | 4.2 | 80.6*
CCOC(=O)c1ccc(N2C(=O)c3n[nH]c(C)c3C2c2ccccn2)cc1 (configuration not stated) | 47.2 | 12.2 | 10.1 | 32.0 | -1.2 | -8.2
CCOc1ccc(C(c2c(O)nc(SC)n(C)c2=O)c2c(O)nc(SC)n(C)c2=O)cc1 | nt | nt | 5.3 | nt | 9.2 | -1.0
O=C1NC(c2ccc(Br)cc2)Nc2sc3c(c21)CCC3 (configuration not stated) | 26.0 | 50.6* | -10.0 | 63.7* | 10.0 | 11.4
O=C(C1=COCCO1)N1CCN(S(=O)(=O)c2cccc(Cl)c2Cl)CC1 | 107.2 | -9.1 | 12.3 | 59.8*[fluorescence artefact?] | 4.4 | -12.9
COc1c(/C=N/Nc2ccc([N+](=O)[O-])cc2[N+](=O)[O-])c(C)nn1-c1ccccc1 | nt | nt | 24.5 | nt | 10.5 | -21.0
CCN(CC)c1ccc(-c2nn3c(-c4ccccc4OC)nnc3s2)cc1 | 366.0* | 2.6 | 20.4 | 15.1 | 1.2 | -22.9
